From ChEMBL document CHEMBL5724801, “EUbOPEN Chemogenomics Library - Multiplex” (2024)
Where “and” joins values, the source holds several entries; their conditions need not be identical. Identical values can stand only once.

Tested on: HEK-293T
Assay: Multiplex assay against HEK293T
Assay type: toxicity, cell-based
Settings: human
How it was run: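 Hoechst33342, BioTracker Green Microtubule Cytoskeleton Dye, MitoTracker Red and Annexin V Alexa Fluor 680 were added to live cells at seeding, and imaging on a CQ1 microscope at 37°C and 5% CO2 followed compound addition. Gating by CellPathfinder machine learning separated cells into Hoechst high-intensity objects or normal cells, then normal cells into healthy, pyknosed or fragmented nuclei, then pyknosed cells into mitotic or apoptotic. Per cents of healthy-nucleus cells are reported for the tubulin, mitochondrial-mass and membrane-permeability phenotypes.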

[1] = 12 h, 1 µM, compound concentration 1 uM
[2] = 12 h, 10 µM, compound concentration 10 uM
[3] = 24 h, 1 µM, compound concentration 1 uM
[4] = 24 h, 10 µM, compound concentration 10 uM
[5] = 48 h, 1 µM, compound concentration 1 uM
[6] = 48 h, 10 µM, compound concentration 10 uM

For `O=C(O)C(F)(F)F.O=C1NC(=O)/C(=C/c2c[nH]c(=O)c(-c3ccc(N4CCNCC4)nc3)c2)S1`, the “Population Apoptotic (%)” value [1] was 11.41% and 11.65%, the “Population Fragmented Nuclei (%)” value [1] was 1.85% and 6.98% and the “Population Hoechst High Intensity Objects (%)” value [1] was 0%. For the same compound, the “Population Mitotic Cells (%)” value [1] was 88.59% and 88.35%, the “Population Normal (%)” value [1] was 100% and the “Population Pyknosed Nuclei (%)” value [1] was 39.31% and 79.84%. For the same compound, the “Total Cell Count” value [1] was 379 and 129, the “Population Apoptotic (%)” value [2] was 6.85% and 12.69% and the “Population Fragmented Nuclei (%)” value [2] was 2.2% and 4.57%. The “Population Healthy Nuclei (%)” value [2] was 57.69% and 27.41%, the “Population Hoechst High Intensity Objects (%)” value [2] was 0.27% and 0% and the “Population Membrane Permeable-Phenotype (%)” value [2] was 0.95% and 0%. The “Population Mitotic Cells (%)” value [2] was 93.15% and 87.31%, the “Population Normal (%)” value [2] was 99.73% and 100% and the “Population Pyknosed Nuclei (%)” value [2] was 40.11% and 68.02%. For the same compound, the “Total Cell Count” value [2] was 365 and 197, the “Population Apoptotic (%)” value [3] was 17.05% and 22.22% and the “Population Fragmented Nuclei (%)” value [3] was 1.89% and 2.88%. The “Population Healthy Nuclei (%)” value [3] was 75.95% and 25.9%, the “Population Hoechst High Intensity Objects (%)” value [3] was 0.17% and 0% and the “Population Membrane Permeable-Phenotype (%)” value [3] was 1.13% and 0%. For the same compound, the “Population Mitochondria Different-Phenotype (%)” value [3] was 18.1% and 11.11%, the “Population Mitotic Cells (%)” value [3] was 82.95% and 77.78% and the “Population Normal (%)” value [3] was 99.83% and 100%. For the same compound, the “Population Apoptotic (%)” value [4] was 8.74% and 7.63%, the “Population Fragmented Nuclei (%)” value [4] was 1.47% and 3.95% and the “Population Healthy Nuclei (%)” value [4] was 81.67% and 49.41%. The “Population Hoechst High Intensity Objects (%)” value [4] was 0.16% and 0.39%, the “Population Membrane Permeable-Phenotype (%)” value [4] was 1% and 0.8% and the “Population Mitochondria Different-Phenotype (%)” value [4] was 11.22% and 10.4%. The “Population Mitotic Cells (%)” value [4] was 91.26% and 92.37%, the “Population Normal (%)” value [4] was 99.84% and 99.61% and the “Population Pyknosed Nuclei (%)” value [4] was 16.86% and 46.64%. The “Population Tubulin-Different-Phenotype (%)” value [4] was 10.02% and 1.6%, the “Total Cell Count” value [4] was 612 and 254 and the “Population Apoptotic (%)” value [5] was 6.45% and 15.87%. The “Population Fragmented Nuclei (%)” value [5] was 2.67% and 3.98%, the “Population Healthy Nuclei (%)” value [5] was 86.14% and 60.23% and the “Population Hoechst High Intensity Objects (%)” value [5] was 0.07% and 0%. The “Population Membrane Permeable-Phenotype (%)” value [5] was 4.02% and 0.94%, the “Population Mitochondria Different-Phenotype (%)” value [5] was 12.07% and 19.81% and the “Population Mitotic Cells (%)” value [5] was 93.55% and 84.13%. For the same compound, the “Population Normal (%)” value [5] was 99.93% and 100%, the “Population Apoptotic (%)” value [6] was 7.41% and 20.63% and the “Population Fragmented Nuclei (%)” value [6] was 4.01% and 2.52%. For the same compound, the “Population Healthy Nuclei (%)” value [6] was 88.47% and 81.61%, the “Population Hoechst High Intensity Objects (%)” value [6] was 0% and 0.5% and the “Population Membrane Permeable-Phenotype (%)” value [6] was 6.36% and 2.78%. The “Population Mitochondria Different-Phenotype (%)” value [6] was 6.55% and 12.04%, the “Population Mitotic Cells (%)” value [6] was 92.59% and 79.37% and the “Population Normal (%)” value [6] was 100% and 99.5%. The “Population Pyknosed Nuclei (%)” value [6] was 7.52% and 15.87%.
`O=C(Nc1c[nH]nc1-c1nc2cc(CN3CCOCC3)ccc2[nH]1)NC1CC1` [AT-9283] was tested, and the “Population Apoptotic (%)” value [1] was 12.17% and 7.08%, the “Population Fragmented Nuclei (%)” value [1] was 0.89% and 3.5% and the “Population Healthy Nuclei (%)” value [1] was 48% and 17.48%. The “Population Hoechst High Intensity Objects (%)” value [1] was 0%, the “Population Membrane Permeable-Phenotype (%)” value [1] was 0.93% and 0% and the “Population Mitotic Cells (%)” value [1] was 87.83% and 92.92%. For the same compound, the “Population Normal (%)” value [1] was 100%, the “Population Pyknosed Nuclei (%)” value [1] was 51.11% and 79.02% and the “Total Cell Count” value [1] was 225 and 143. The “Population Apoptotic (%)” value [2] was 9.66% and 13.57%, the “Population Fragmented Nuclei (%)” value [2] was 1.6% and 0.63% and the “Population Healthy Nuclei (%)” value [2] was 28% and 10.76%. The “Population Hoechst High Intensity Objects (%)” value [2] was 0%, the “Population Membrane Permeable-Phenotype (%)” value [2] was 0% and 11.76% and the “Population Mitotic Cells (%)” value [2] was 90.34% and 86.43%. The “Population Normal (%)” value [2] was 100%, the “Population Pyknosed Nuclei (%)” value [2] was 70.4% and 88.61% and the “Population Tubulin-Different-Phenotype (%)” value [2] was 20% and 35.29%. For the same compound, the “Total Cell Count” value [2] was 250 and 158, the “Population Apoptotic (%)” value [3] was 21.74% and 12.8% and the “Population Fragmented Nuclei (%)” value [3] was 4.26% and 2.61%. The “Population Hoechst High Intensity Objects (%)” value [3] was 0.35% and 0%, the “Population Membrane Permeable-Phenotype (%)” value [3] was 0% and 4.17% and the “Population Mitochondria Different-Phenotype (%)” value [3] was 18.06% and 0%. The “Population Mitotic Cells (%)” value [3] was 78.26% and 87.2%, the “Population Normal (%)” value [3] was 99.65% and 100% and the “Population Pyknosed Nuclei (%)” value [3] was 40.78% and 81.7%. For the same compound, the “Population Tubulin-Different-Phenotype (%)” value [3] was 17.42% and 16.67%, the “Total Cell Count” value [3] was 283 and 153 and the “Population Apoptotic (%)” value [4] was 24.17% and 28.99%. For the same compound, the “Population Fragmented Nuclei (%)” value [4] was 0.37% and 0.67%, the “Population Hoechst High Intensity Objects (%)” value [4] was 0.37% and 0% and the “Population Membrane Permeable-Phenotype (%)” value [4] was 1.79% and 0%. For the same compound, the “Population Mitotic Cells (%)” value [4] was 75.83% and 71.01%, the “Population Normal (%)” value [4] was 99.63% and 100% and the “Population Pyknosed Nuclei (%)” value [4] was 78.73% and 92.62%. For the same compound, the “Population Tubulin-Different-Phenotype (%)” value [4] was 33.93% and 40%, the “Total Cell Count” value [4] was 269 and 149 and the “Population Apoptotic (%)” value [5] was 44.44% and 22.06%. For the same compound, the “Population Fragmented Nuclei (%)” value [5] was 2.23% and 0%, the “Population Healthy Nuclei (%)” value [5] was 80.17% and 46.03% and the “Population Hoechst High Intensity Objects (%)” value [5] was 0% and 0.79%. For the same compound, the “Population Membrane Permeable-Phenotype (%)” value [5] was 3.83% and 1.72%, the “Population Mitochondria Different-Phenotype (%)” value [5] was 49.13% and 22.41% and the “Population Mitotic Cells (%)” value [5] was 55.56% and 77.94%. For the same compound, the “Population Normal (%)” value [5] was 100% and 99.21%, the “Total Cell Count” value [5] was 358 and 127 and the “Population Apoptotic (%)” value [6] was 52.36% and 56.2%. For the same compound, the “Population Fragmented Nuclei (%)” value [6] was 1.67% and 2.67%, the “Population Hoechst High Intensity Objects (%)” value [6] was 0.83% and 0% and the “Population Membrane Permeable-Phenotype (%)” value [6] was 0%. For the same compound, the “Population Mitochondria Different-Phenotype (%)” value [6] was 88.89% and 55.56%, the “Population Mitotic Cells (%)” value [6] was 47.64% and 43.8% and the “Population Normal (%)” value [6] was 99.17% and 100%. For the same compound, the “Population Pyknosed Nuclei (%)” value [6] was 79.58% and 91.33%, the “Population Tubulin-Different-Phenotype (%)” value [6] was 24.44% and 55.56% and the “Total Cell Count” value [6] was 242 and 150.
